The values below come from ChEMBL document CHEMBL3745659, “Synthesis and Characterization of 4,11-Diaminoanthra[2,3-b]furan-5,10-diones: Tumor Cell Apoptosis through tNOX-Modulated NAD(+)/NADH Ratio and SIRT1” (J Med Chem, 2015).

Molecules are shown by their SMILES. pIC50: −log10 of the molar value.

One series deals with CCRF-CEM. Briefly: Antiproliferative activity against human CEM cells after 72 hrs by MTT assay. Type of series: functional, cell-based.
For a further series, the system named is K562. The series is described as follows: Drug uptake in human K562 cells at 3 uM incubated for 2 hrs in presence of verapamil by flow cytometric analysis. The class given is ADME, cell-based. As to conditions: k562, 2 h; call rule not given here. Summed up: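 K562 and K562/4 cells incubated 2 h with 3 µM compound; uptake measured by flow cytometry as ratios (arbitrary units) of mean fluorescence channels of the histograms; verapamil (10 µM), a Pgp transport blocker, added 30 min before compound where used.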
A general note: A flow cytometer gives signals particle by particle.

Series [1] has as its target T1, NAD-dependent protein deacetylase sirtuin-1 (Homo sapiens, UniProt Q96EB6).
T1 sequence (Q96EB6 whole entry): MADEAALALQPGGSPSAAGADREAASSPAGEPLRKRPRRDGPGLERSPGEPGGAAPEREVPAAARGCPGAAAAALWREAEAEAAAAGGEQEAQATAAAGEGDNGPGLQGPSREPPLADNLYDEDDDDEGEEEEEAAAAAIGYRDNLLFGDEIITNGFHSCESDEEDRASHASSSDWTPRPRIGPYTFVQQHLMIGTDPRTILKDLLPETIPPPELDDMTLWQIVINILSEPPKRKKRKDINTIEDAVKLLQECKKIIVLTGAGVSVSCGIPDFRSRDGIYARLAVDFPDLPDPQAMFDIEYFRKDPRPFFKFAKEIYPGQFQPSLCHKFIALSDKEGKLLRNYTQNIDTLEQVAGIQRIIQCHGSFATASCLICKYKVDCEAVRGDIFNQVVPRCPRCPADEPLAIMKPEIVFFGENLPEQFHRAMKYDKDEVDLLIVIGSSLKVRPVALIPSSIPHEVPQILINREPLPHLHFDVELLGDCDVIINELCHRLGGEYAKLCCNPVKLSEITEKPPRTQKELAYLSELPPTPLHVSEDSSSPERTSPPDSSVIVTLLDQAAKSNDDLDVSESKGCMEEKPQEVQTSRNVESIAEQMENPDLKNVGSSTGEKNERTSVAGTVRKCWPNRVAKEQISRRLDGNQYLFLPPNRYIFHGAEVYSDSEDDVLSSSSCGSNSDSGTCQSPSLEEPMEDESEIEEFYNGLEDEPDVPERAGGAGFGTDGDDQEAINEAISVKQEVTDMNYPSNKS
The series is described as follows: Inhibition of human recombinant SIRT1 deacetylase activity using Arg-His-Lys-Lys(epsilon-acetyl)-AMC as substrate incubated for 45 mins by fluorescence analysis.

As a reminder, the pIC50 is −log10 of the IC50, conventionally taken in molar units. Take `CNCCNc1c2c(c(NCCNC)c3occc13)C(=O)c1ccccc1C2=O`: the values for the negative-log IC50 (pIC50) (in the series on CCRF-CEM; in series [1]) were 6.72 and 5.41, respectively. In addition, the Drug uptake result in the series with K562 is reported as “Active”.
